The values that follow come from ChEMBL document CHEMBL4138168, “Design and synthesis of novel thiobarbituric acid derivatives targeting both wild-type and BRAF-mutated melanoma cells” (Eur J Med Chem, 2018).

Series [1] deals with UACC-903. The experiment in a line: Induction of apoptosis in human UACC-903 cells harboring BRAF mutant assessed as live cells level at 25 uM after 24 hrs by AAD dye containing caspase 3/7 activity assay (reference value: 90.06%). The format is functional.
In series [2] the test system is CHL-1. The experiment in a line: Induction of apoptosis in human CHL-1 cells harboring wild type BRAF assessed as increase in dead cells at 25 uM after 24 hrs by Calcein-AM/ethidium bromide staining-based fluorescence assay (reference value: 2%). The format is functional.
Series [3] concerns UACC-903. As to the kind of experiment: Induction of apoptosis in human UACC-903 cells harboring BRAF mutant assessed as necrotic cells at 25 uM after 24 hrs by Annexin V/7-AAD staining-based assay (reference value: 0.12%). It counts as functional.
Series [4] has as its system UACC-903. As to the kind of experiment: Induction of apoptosis in human UACC-903 cells harboring BRAF mutant assessed as viable cells at 5 uM after 24 hrs by Annexin V/7-AAD staining-based assay (reference value: 95.64%). The format is functional. The note with it: UACC-903, 24 h, read-out: Activity.
Series [5] relates to UACC-903. The experiment in a line: Induction of apoptosis in human UACC-903 cells harboring BRAF mutant assessed as late apoptotic cells at 25 uM after 24 hrs by Annexin V/7-AAD staining-based assay (reference value: 1.56%). The format is functional.
For series [6], the system named is UACC-903. The experiment in a line: Induction of apoptosis in human UACC-903 cells harboring BRAF mutant assessed as apoptotic dead cells level at 25 uM after 24 hrs by AAD dye containing caspase 3/7 activity assay (reference value: 3%). It counts as functional.
In series [7] the test system is UACC-903. As to the kind of experiment: Induction of apoptosis in human UACC-903 cells harboring BRAF mutant assessed as early apoptotic cells at 25 uM after 24 hrs by Annexin V/7-AAD staining-based assay (reference value: 2.68%). The format is functional.
The subject of series [8] is WM 266-4. The experiment in a line: Antiproliferative activity against human WM266.4 cells after 48 hrs by MTT assay. The note with it: WM 266-4, 48 h. The format is functional, cell-based. The gist of the method:
(§1)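 3,000 cells per well, grown at 37 °C (DMEM with 10% FBS and penicillin/streptomycin; HCT116 in McCoy's 5A). Cells exposed in triplicate to 0.5–25 μM compound for 48 h. MTT (5 mg/mL PBS stock) added for 3 h, formazan dissolved in DMSO, OD read at 570 nm minus 630 nm background. IC50 from non-linear regression of two independent experiments.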
In general terms: Formazan colour is commonly taken as a measure of viable cells.

In series [9] the test system is MDA-MB-231. As to the kind of experiment: Antiproliferative activity against ER/PR/HER2 deficient human MDA-MB-231 cells after 48 hrs by MTT assay. The note with it: MDA-MB-231, 48 h. The format is functional, cell-based. The procedure, abridged: as §1
The test system of series [10] is UACC-903. The experiment in a line: Induction of apoptosis in human UACC-903 cells harboring BRAF mutant assessed as increase in dead cells at 50 uM after 24 hrs by Calcein-AM/ethidium bromide staining-based fluorescence assay (reference value: 3%). It counts as functional.
Series [11] is described as follows: Cytotoxicity against human MCF10A cells assessed as cell viability at 25 uM after 48 hrs by MTT assay relative to control. It counts as cell-based, MCF-10A. The conditions noted are these: read-out: Activity. The gist of the method:
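MTT viability at a single 25 μM dose, 48 h, 3,000 cells/well. MCF10A normal breast epithelial cells were kept in MEGM mammary epithelial medium; the cancer lines were in DMEM with 10% FBS, 37 °C. OD at 570 nm with 630 nm background, expressed relative to control.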

Series [12] relates to CHL-1. As to the kind of experiment: Antiproliferative activity against human CHL-1 cells harboring wild type BRAF after 48 hrs by MTT assay. The conditions noted are these: CHL-1, 48 h. The format is functional, cell-based. The gist of the method: as §1
The test system of series [13] is UACC-903. The experiment in a line: Cytotoxicity against human UACC-903 cells assessed as cell viability at 25 uM after 48 hrs by MTT assay relative to control. The format is functional, cell-based. The conditions noted are these: UACC-903, 48 h. The procedure, abridged:
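MCF10A normal breast epithelial cells were kept in MEGM mammary epithelial medium; the cancer lines were in DMEM with 10% FBS, 37 °C. OD at 570 nm with 630 nm background, expressed relative to control.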

One may read the IC50 as the concentration that gives 50% inhibition.

In the case of `O=C1NC(=S)NC(=O)C1=C/C=C/c1cccs1`, the Activity in series [1] is reported as 17.4%; in series [2] it was 65%; in [3], 3.42%; in series [5] it was 40.54%; in series [6], 43.88%; in series [7] it was 30.28%. The Activity in [10] is reported as 85%. The viability at 5 µM in series [4] came to 91.3%. Also, the IC50 came to 7.9 µM in series [8], 7.6 µM in series [9], 7.2 µM in series [12] and 4 µM in series [13]. Moreover, the viability at 48 h, 25 µM in series [11] was 60%.

On to `O=C1NC(=S)N(c2ccccc2)C(=O)/C1=C/C=C/c1cccs1`, for which the Activity in [1] is given as 25.7%; in series [2] it was 5%; in series [3], 5.31%; in series [5] it was 44.28%; in series [6] it was 24.1%; in series [7] it was 21.04%. Besides, the Activity in [10] is on record as 45%. The viability at 5 µM in series [4] was 92.6%. The IC50 is 9.2 µM in [8], 8.3 µM in [9], 6.5 µM in [12] and 3.8 µM in [13]. Also, the viability at 48 h, 25 µM in series [11] is 60%.
